PREPL inhibitor = inhibits the human prolyl oligopeptidase-like enzyme | actives 0.68% (n = 320,000) | inhibition, % at 5.96 µM | recombinant PREPL, fluorescence polarization activity-based probe | AID 2751 | Q4J6C6; in the data active = inhibition above about 43%;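 note: 0% = enzyme with DMSO and 100% = wells lacking enzyme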
PAFAH1B3 inh = blocks human PAF acetylhydrolase 1B catalytic subunit 3. recombinant PAFAH1B3, FP-rhodamine probe, fluorescence polarization. AID 492972. actives 0.28% (n = 340,000). inhibition, % at 3.39 µM;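 active = inhibition above the screen-wide average of all tested compounds plus 3 SD, cut at about 25% in these data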;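 note: 0% = enzyme with DMSO only and 100% = wells lacking PAFAH1B3 protein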
Target sequence (Q15102 whole entry, looked up): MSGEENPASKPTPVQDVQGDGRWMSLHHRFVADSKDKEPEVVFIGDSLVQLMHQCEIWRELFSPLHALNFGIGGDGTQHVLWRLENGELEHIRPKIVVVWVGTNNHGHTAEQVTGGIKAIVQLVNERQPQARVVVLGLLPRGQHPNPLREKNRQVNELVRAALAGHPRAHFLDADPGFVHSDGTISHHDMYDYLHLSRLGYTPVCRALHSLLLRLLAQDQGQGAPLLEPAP
PAFAH1B2 FP inh = blocks human PAF acetylhydrolase 1b catalytic subunit 2; actives 1.2% (n = 340,000); recombinant PAFAH1B2, FP-rhodamine activity probe, fluorescence polarization; AID 492953; inhibition, % at 3.39 µM; P68402;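 active = inhibition above the mean of all tested compounds plus 3 SD, cut at about 24% in these data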;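 note: 0% = enzyme with DMSO and 100% = wells lacking PAFAH1B2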
Target sequence (P68402 whole entry, looked up): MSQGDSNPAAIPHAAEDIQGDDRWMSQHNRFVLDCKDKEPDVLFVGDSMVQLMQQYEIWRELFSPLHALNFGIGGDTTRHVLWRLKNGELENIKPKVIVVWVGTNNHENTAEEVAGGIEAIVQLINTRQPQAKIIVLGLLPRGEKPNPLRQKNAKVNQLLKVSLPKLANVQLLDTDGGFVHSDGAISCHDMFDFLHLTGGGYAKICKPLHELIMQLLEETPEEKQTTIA
pPAFAH FP inh = inhibitors of human plasma PAF acetylhydrolase (pPAFAH); Q13093; recombinant pPAFAH, FP-rhodamine probe fluorescence polarization; inhibition, % at 3.39 µM; actives 1.5% (n = 330,000); AID 463082;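 active = inhibition above the mean inhibition across the screen plus 3 SD, cut at about 25% in these data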;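 note: inhibitors block binding of the rhodamine activity-based probe so polarization drops; 0% = enzyme with DMSO and 100% = wells lacking pPAFAH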
Apaf-1 inh = human Apaf-1 inhibition; reconstituted apoptosome caspase-3 activity, DEVD-Rh110 fluorescence; inhibition, % at 20 µM; AID 489030; actives 0.71% (n = 330,000); O14727; active = inhibition of at least 40% at 20 µM;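 note: plate controls were DMSO wells for no effect and DEVD-CHO caspase inhibitor wells for full effect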
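Material: reconstituted apoptosome with Apaf-1, cytochrome c, caspase-9, procaspase-3, dATP. Technique: Rh110 fluorescence intensity. Buffer or medium: pH 7.5 Hepes buffer with CHAPS, BSA, DTT. Times: 30 min plus 50 min, RT.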
PAFAH2 FP inh = PAFAH2 (human) inhibition; Q99487; recombinant PAFAH2, FP-rhodamine activity probe, fluorescence polarization; inhibition, % at 3.39 µM; actives 0.99% (n = 340,000);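 active = inhibition above the mean over all tested compounds plus 3 SD, cut at about 30% in these data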;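 note: inhibitors block probe labeling of enzyme so polarization drops; 0% = enzyme with DMSO and 100% = wells lacking PAFAH2 protein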
PAFAH2 FP conf = PAFAH2 (human) inhibition, confirmed; actives 65% (n = 2,300); inhibition, % at 3.39 µM; recombinant PAFAH2, FP-rhodamine activity probe, fluorescence polarization; shares compounds with PAFAH2 FP inh;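 active = mean inhibition over three repeats above a set limit taken from the earlier primary screen, cut at about 30% in these data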;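 note: inhibitor blocks binding of rhodamine activity probe so polarization falls; 0% = enzyme with DMSO and 100% = wells lacking PAFAH2 protein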
The depositor's hits bear a star; nt = no result given. In the library only some 3.5% were active in any assay of this set; here they are far more common.

SMILES	PREPL inhibitor	PAFAH1B3 inh	PAFAH1B2 FP inh	pPAFAH FP inh	Apaf-1 inh	PAFAH2 FP inh	PAFAH2 FP conf
COc1cccc(NC(=O)COC(=O)C2C3CC4OC(=O)C2C4C3)c1 (centres undefined)	13	11	1	5	2	79*	68*
Clc1ccccc1OCCn1cnc2ccccc21	3	-2	-2	1	-2	3	nt
CSc1ncccc1C(=O)OCC(=O)NC1CCCC1	2	-3	4	1	-2	15	nt
Cc1cc(C(=O)OCC(=O)NC(C)C)c(C)o1	3	-3	6	-5	0	10	nt
CC(=O)Nc1ccc(NC(=O)c2cc[n+]([O-])cc2)cc1	6	0	2	-1	5	-7	nt
CSc1ccccc1NC(=O)COC(=O)/C=C/c1ccco1	13	-12	4	6	5	63*	44*
Cc1ccc2nc(-c3cccs3)oc(=O)c2c1	-10	11	-1	2	10	54*	54*
CC(C)NC(=O)Cn1cc(C(=O)C2CC2)c2ccccc21	3	1	4	0	-1	-4	nt
Cc1cccc(N2CCN(C(=O)c3cccc(N4CCCC4=O)c3)C(C)C2)c1 (centres undefined)	15	2	-1	6	0	-4	nt
O=C(N/N=C/c1ccc(Cl)cc1Cl)c1cccc(F)c1	-3	-7	4	2	9	-7	nt
CC/C(=N\NC(=O)c1nnn(-c2nonc2N)c1-c1cccs1)c1ccccc1	7	4	5	5	13	1	nt
O=C(c1ccccc1)c1ccc(O)c(O)c1O	nt	21	9	nt	nt	38*	42*
COc1ccc(NC(=O)c2c(NC(=O)CCC(=O)O)sc(-c3ccccc3)c2C)cc1	5	5	3	6	1	5	nt
Cc1ccc(C(=O)OCC(=O)NC2CCCc3ccccc32)o1 (centres undefined)	9	-1	5	2	2	33*	9
CCOc1ncccc1C(=O)OCC(=O)Nc1cc(S(=O)(=O)N2CCCCC2)ccc1Cl	nt	4	1	nt	nt	68*	55*
CCOc1ccc(NC(=O)COC(=O)c2n[nH]c3ccccc23)cc1	2	13	7	-3	2	62*	37*
COc1ccc(N2CC(O)=C(c3nc(-c4ccc(F)cc4)cs3)C2=N)cc1OC	21	10	1	22	20	41*	42*
O=C(COC(=O)C1=COCCO1)NC1CCCCCCC1	7	9	3	2	4	76*	74*
CC1(C(=O)OCC(=O)Nc2ccccc2)CC1(Cl)Cl (centres undefined)	-3	2	1	4	-4	56*	51*
O=C(COC(=O)/C=C/c1ccco1)Nc1cccc([N+](=O)[O-])c1	2	10	4	7	nt	84*	85*
Cc1ccc(S(=O)(=O)N2CCCN(C(=O)CNC(=O)c3cccc(C)c3)CC2)cc1	6	5	-3	-3	2	-6	nt
O=C(COC(=O)c1cccc(O)c1)Nc1ccc(OC(F)F)cc1	-5	3	4	0	-23	64*	54*
COc1cc(/C=C/C(=O)OCC(=O)NCCC2=CCCCC2)cc(OC)c1OC	21	-4	4	13	12	33*	10
CCOC(=O)c1[nH]c(C)c(C(=O)OCC(=O)NC(C)c2ccc(F)cc2)c1C (centres undefined)	-4	-8	-3	-4	1	-3	nt
CC(C)(C)NC(=O)COC(=O)c1ccccc1C(=O)c1ccccc1	10	11	4	3	0	69*	56*
SMILES	PREPL inhibitor	PAFAH1B3 inh	PAFAH1B2 FP inh	pPAFAH FP inh	Apaf-1 inh	PAFAH2 FP inh	PAFAH2 FP conf
O=C(COC(=O)C1CC2CCCC(C1)C2=O)Nc1cccc(F)c1 (centres undefined)	13	4	7	-4	7	68*	69*
CC(=O)Nc1ccc(N/C(=N\S(=O)(=O)c2ccccc2)c2ccccc2)cc1	1	10	5	-3	-15	20	nt
CCOC(=O)N1CCN(C(=O)C(=O)NN)CC1	1	6	4	7	-12	-5	nt
CCCOc1ccc2c3c(c(=O)oc2c1OCCC)CCCC3	8	-7	0	5	17	35*	19
O=C(O)CCC(=O)Nc1ccc(C(=O)OCC(=O)c2ccc(Cl)cc2Cl)cc1	-27	0	8	-7	2	62*	51*
Nc1ccc2c(c1)C(=O)c1ccccc1C2=O	8	-6	2	0	3	3	nt
CCn1c(C)nc2cc(C(=O)OC(C(F)(F)C(F)F)C(F)(F)C(F)F)ccc21	8	7	14	24	19	90*	79*
COc1ccc(NC(=O)CN(C)C(=O)Cn2c(=O)oc3ccccc32)cc1	15	1	-2	4	2	3	nt
CCOc1ccc(S(=O)(=O)/N=C(/Nc2ccc(OC)cc2)c2ccccc2)cc1	-1	8	0	7	6	52*	41*
COc1ccccc1C(=O)NCC(=O)OCc1csc(-c2ccccc2)n1	4	0	6	-3	-1	-9	nt
CCCCCCCCN1[C@@H](CC(=O)OC)c2cc(F)ccc2S1(=O)=O	-1	0	10	4	16	-6	nt
O=C(COC(=O)C1=COCCO1)Nc1cc(S(=O)(=O)N2CCCCC2)ccc1Cl	1	7	2	7	-5	57*	41*
CCCN1CCN(C(=O)CCNC(=O)Cn2cnc3ccccc3c2=O)CC1	1	5	0	5	-2	-5	nt
COc1ccc(C(=O)OCC(=O)NCCCc2ccccc2)cc1[N+](=O)[O-]	3	4	13	6	-4	30*	12
CCOC(=O)C1C(=O)N(C(=O)c2ccc(OC)cc2)CC1c1ccccc1 (centres undefined)	15	11	1	18	11	95*	75*
Cc1ccc(NC(=O)COC(=O)/C=C/c2cccs2)cc1	18	-4	-3	6	8	80*	73*
O=C(COC(=O)/C=C/c1ccc(C(F)(F)F)cc1)NCC1CCCCC1	-1	2	3	3	-2	30*	22
CCOc1ccc(/C=N/Nc2cc(C)nc(N3CCOCC3)n2)cc1	2	2	0	8	-8	2	nt
Cc1nc(C(=O)NCc2ccccc2)sc1C1(C)CC(c2ccccc2)=NO1 (centres undefined)	5	0	-4	3	13	2	nt
